Shown are actives, neighbours in structure and some others; about 1.8% of the full set was active somewhere.
CHRM5 antagonist = human M5 muscarinic receptor antagonists, primary screen, CHO cells, Fluo-8 calcium fluorescence. Muscarinic acetylcholine receptor M5 (Homo sapiens), P08912. 360,000 tested, 0.59% active. inhibition, % at 3 µM. CHO-hM5 cells, ACh EC80;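 active means inhibition above a per-plate cutoff, the mean of that plate's test compounds plus 3 SD, cut at about 27% in these data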;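 further: 0% = acetylcholine EC80 with DMSO and 100% = DMSO without agonist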
M4 ag = human M4 muscarinic receptor agonists, primary screen, CHO-K1 cells, Fluo-8 calcium fluorescence | 360,000 tested, 0.14% active | CHO-K1 hM4/Gqi5; vehicle 0%, full acetylcholine response 100% | Muscarinic acetylcholine receptor M4 (Homo sapiens), P08173 | activation, % at 3 µM;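 active means activation above the run mean over all test wells plus 3 SD, cut at about 32% in these data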;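 further: peak over basal fluorescence ratio per well then scaled between controls; 0% = DMSO wells and 100% = acetylcholine at EC100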
Target sequence (P08173 whole entry, looked up): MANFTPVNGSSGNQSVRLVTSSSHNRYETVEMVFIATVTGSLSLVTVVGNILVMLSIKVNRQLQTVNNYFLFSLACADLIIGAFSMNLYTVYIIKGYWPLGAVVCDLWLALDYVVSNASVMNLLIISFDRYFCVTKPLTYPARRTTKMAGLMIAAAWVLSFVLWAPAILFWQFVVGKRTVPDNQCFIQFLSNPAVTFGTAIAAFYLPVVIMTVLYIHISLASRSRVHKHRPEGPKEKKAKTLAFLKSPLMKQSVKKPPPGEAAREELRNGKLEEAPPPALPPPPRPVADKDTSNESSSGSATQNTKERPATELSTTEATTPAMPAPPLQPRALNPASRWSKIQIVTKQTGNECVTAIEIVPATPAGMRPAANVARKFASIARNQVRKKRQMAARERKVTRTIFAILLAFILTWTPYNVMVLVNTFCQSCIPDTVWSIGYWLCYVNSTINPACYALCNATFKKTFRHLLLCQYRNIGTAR
M5 PAM = human M5 muscarinic receptor positive allosteric modulators, primary screen, CHO-K1 cells, Fluo-8 calcium fluorescence. activation, % at 3 µM. 360,000 tested, 0.3% active. CHO-K1 hM5, ACh EC20 PAM; 0% = ACh EC20, 100% = ACh EC100. AID 624038, 2012;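 active means activation above the run cutoff, the mean activation of all test compounds plus 3 SD, cut at about 18% in these data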
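Measured by: Fluo-8 calcium fluorescence; material: human M5 receptor in CHO-K1 cells; schedule: Post-acetylcholine fluorescence recording 140 s; benchmarks: low control EC20 acetylcholine (0%), high control EC100 acetylcholine (100%); read-out: Max/basal fluorescence ratio as % of EC20–EC100 ACh window; compound: single dose, 3 µM nominal final test concentration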
CHRM4 antagonist = human M4 muscarinic receptor antagonists, primary screen, CHO cells, Fluo-8 calcium fluorescence; AID 624125, 2012; 360,000 tested, 0.73% active; Muscarinic acetylcholine receptor M4 (Homo sapiens), P08173; CHO-hM4 cells, ACh EC80; inhibition, % at 3 µM;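 active means inhibition above its plate's cutoff, the mean inhibition of sample wells plus 3 SD, cut at about 27% in these data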;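 further: 0% = acetylcholine EC80 with DMSO and 100% = DMSO without agonist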
M4 PAM = human M4 muscarinic receptor positive allosteric modulators, primary screen, CHO-K1 cells, Fluo-8 calcium fluorescence; Muscarinic acetylcholine receptor M4 (Homo sapiens), P08173; CHO-K1 hM4/Gqi5, ACh EC20; 0% = ACh EC20, 100% = maximal ACh; activation, % at 3 µM; 360,000 tested, 0.4% active;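 active means activation above its plate's cutoff, the mean activation of sample wells plus 3 SD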
CHRM5 agonist = human M5 muscarinic receptor agonists, primary screen, CHO-K1 cells, Fluo-8 calcium fluorescence. CHO-K1 hM5 cells; 0% DMSO wells, 100% maximal acetylcholine response. activation, % at 3 µM. 360,000 tested, 0.19% active. AID 624037, 2012;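 active means activation above the run's mean over test compounds plus 3 SD, cut at about 23% in these data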;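 further: signal is peak over basal fluorescence ratio across the kinetic read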
Numbers without * were called inactive.

SMILES	CHRM5 antagonist	M4 ag	M5 PAM	CHRM4 antagonist	M4 PAM	CHRM5 agonist
On1ccccc1=S	23.4	3.1	-2.0	31.0*	0.5	3.2
CN(C)S(=O)(=O)c1cccc(NC(=O)c2cc(-c3cccs3)nc3ccccc23)c1	16.8	21.5	-18.4	31.2*	-32.5	4.2
Cc1ccc(SCCNS(C)(=O)=O)cc1	-5.9	0.9	21.5*	-3.2	13.7	-2.9
CC1(C)Cc2c(c(N3CCOCC3)nc3sc(C(=O)Nc4ccccc4)c(N)c23)CO1	-7.3	4.9	3.3	-13.4	4.5	-0.5
O=C(c1ccco1)N1CCN(c2ccc(N3CCCCC3)nn2)CC1	-4.1	0.6	-1.8	-11.4	-6.4	-8.2
COC(=O)c1ccc(NC(=S)NC2CC3CCC2C3)cc1 (stereo unspecified)	15.6	14.4	-10.0	8.2	-7.4	4.1
Cc1nc2ccccc2n1CC(=O)c1ccccc1	-1.5	1.9	12.8	-0.7	-2.5	5.3
COCCN(C(=O)COC(=O)c1sccc1C)c1c(N)n(Cc2ccccc2)c(=O)[nH]c1=O	3.5	1.2	-1.2	-4.4	5.8	-3.9
C=CCn1c(SCC(=O)NCc2ccccc2)nnc1C1CCCCC1	-5.8	2.3	24.7*	-15.9	0.4	-2.2
CCCCN(CC)Cc1c(O)ccc2c(-c3ccccc3)cc(=O)oc12	3.6	-0.4	2.9	27.5*	-26.4	-12.2
O=c1c2cccnc2n(-c2ccccc2)n1Cc1c(Cl)cccc1Cl	11.8	0.6	-3.5	-2.5	6.9	-1.7
C[C@H](CO)N1C[C@H](C)[C@@H](CN(C)C(=O)Nc2ccccc2)Oc2c(NC(=O)Nc3ccc4c(c3)OCO4)cccc2C1=O	9.2	5.7	-13.2	-7.6	4.4	0.5
CCc1ccc(/C=N/NC(=O)c2nnn(-c3nonc3N)c2CN2CCOCC2)cc1	1.0	1.5	0.1	0.9	-0.8	-0.4
COc1ccc([N+](=O)[O-])cc1NS(=O)(=O)c1cc(C(=O)N2CCN(C)CC2)ccc1OC	-0.3	0.5	2.7	-12.2	8.0	2.9
Cc1ccc(N2CCCn3c2cc(C)c(C#N)c3=O)cc1Cl	-4.8	1.0	5.9	0.8	38.4*	-1.0
CCOc1ccc(NC(=O)Nc2cccc(C(=O)O)c2)cc1	5.2	6.1	-0.8	8.4	4.5	-4.1
COc1ccccc1C(=O)N1CCN(C(=O)[C@H]2O[C@@H](n3ccc(=O)[nH]c3=O)[C@H](O)[C@@H]2O)CC1	-16.8	1.2	6.0	-9.9	20.8*	1.5
C=CCNC(=S)Nc1ccc(Cl)cc1	6.0	2.3	4.8	-9.2	-0.7	-1.2
CC(=O)NS(=O)(=O)c1ccc(NC(=O)c2cc(-c3cccs3)nc3ccccc23)cc1	13.9	1.9	0.0	0.2	21.9*	0.6
CCOc1cc(CNCCc2ccc(S(N)(=O)=O)cc2)ccc1OCc1ccc(Cl)cc1	25.7	29.3	-10.4	42.0*	-10.9	1.5
C[C@@H]1CN(Cc2nc(-c3cccs3)no2)C[C@H](C)O1	11.1	0.9	-9.5	27.2*	4.1	-0.8
CN(c1ccccc1)c1ccc(/C=C/[N+](=O)[O-])cc1	70.6*	16.1	-8.2	36.4*	-15.1	44.1*
CSc1cccc(NC(N)=O)c1	-3.8	-0.1	8.1	-4.8	0.3	3.9
O=C(NNC(=O)c1cccc2ccccc12)c1ccccc1O	6.7	7.2	-0.9	-14.4	17.4*	-1.1
Cc1ccc(N2C(=O)CSC2c2c(F)cccc2Cl)cc1 (stereo unspecified)	68.2*	-4.2	-16.6	86.1*	-29.9	-6.7
SMILES	CHRM5 antagonist	M4 ag	M5 PAM	CHRM4 antagonist	M4 PAM	CHRM5 agonist
O=C(NCC(=O)N(Cc1ccccc1)C(C(=O)NC1CCCC1)c1cccnc1)c1ccco1 (stereo unspecified)	6.4	1.5	8.3	2.0	18.0*	-6.2
c1ccc(CCNc2ncnc3scc(C4COc5ccccc5O4)c23)cc1 (stereo unspecified)	15.4	-0.7	-9.7	38.0*	-18.8	-3.6
CCN(CC)c1ccc(C=C2C(=O)OC(c3ccccc3)OC2=O)cc1 (stereo unspecified)	12.3	1.6	-7.8	-1.4	8.0	-2.4
CO/N=C/c1ccc(N2CCN(C(=O)c3cccc(C(F)(F)F)c3)CC2)c([N+](=O)[O-])c1	5.8	16.6	-12.4	28.3*	12.5	4.0
CC(C)(C)c1ccc(-n2ncc3c2CCCC3NC(=O)CN2CCCCC2=O)cc1 (stereo unspecified)	-14.9	3.0	8.4	1.2	-1.9	1.1
CCN1CCN(c2ccc(NC(=O)c3ccc(OC)c(S(=O)(=O)N4CCCC4)c3)cc2)CC1	22.0	0.2	-18.8	12.8	-0.6	-9.6
C#CCN(C[C@H]1[C@H](OC(=O)NC2CC2)[C@H](OC(=O)NC2CC2)C[C@@H](C(=O)OC)[C@H]1C(=O)OC)S(=O)(=O)c1ccc(C)cc1	0.3	1.5	-4.3	-8.3	3.0	2.1
OC1(c2cccs2)CN(c2ccccc2)C2=[N+]1CCCC2 (stereo unspecified)	1.4	1.2	-5.5	-2.7	-6.0	-16.1
COc1ccccc1/C=C1\SC(=S)N(C(C(=O)O)c2ccccc2)C1=O (stereo unspecified)	1.5	-0.7	-0.9	-7.2	0.4	-6.2
COc1ccc(C(=O)Nc2c(N)nc(SCC(=O)Nc3ccc(NC(C)=O)cc3)[nH]c2=O)cc1	8.2	1.0	-8.1	-5.8	7.9	-2.2
CCc1ccc(CNc2ccc3c(c2)ncn3C(C)(C)C)cc1	9.2	3.9	-11.3	-17.9	-1.6	-5.5
CC(C)[C@H](NC(=O)[C@@H]1CSC2c3ccccc3C(=O)N21)C(=O)N1CCCCC1 (stereo partly specified)	11.6	1.3	-3.4	1.6	-0.9	-2.3
Cc1cc(-c2ccccc2)nc(Nc2nc3c(C)cccc3c(=O)[nH]2)n1	1.1	1.6	5.1	-4.0	7.1	-1.8
CC[C@@H](C)[C@@H]1CN([C@@H](C)CN2CCC[C@H]2CN2C(N)=NC[C@H]2CC(C)C)C(=N)N1CCCC1CCCC1	-8.3	0.0	-3.6	8.4	-12.5	-3.1
Nc1nc2ccccc2n1S(=O)(=O)c1ccc([N+](=O)[O-])cc1	8.5	1.9	-12.0	16.0	-12.6	-3.2
O=C(NCc1ccccn1)c1ccc(=O)oc1	-3.4	0.5	1.2	10.3	30.9*	1.3
